This passage reports half-life and Activity results from ChEMBL document CHEMBL4354843, “Structure-Based Design of a Potent and Selective Covalent Inhibitor for SRC Kinase That Targets a P-Loop Cysteine” (J Med Chem, 2020).

A short description of series [1]: Half life in B6 mouse at 5 mg/kg, ip. The series is classed as ADME, organism-based. The settings on record: in vivo. The gist of the method: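 PK in B6 mice. Single 5 mg/kg intraperitoneal dose in 5% DMSO/95% D5W. Half-life and AUC reported.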
The target of series [2] is 5'-AMP-activated protein kinase catalytic subunit alpha-1 (Homo sapiens) (UniProt Q13131). The experiment in a line: Binding affinity to wild-type human partial length AMPK alpha1 (M1 to E306 residues) expressed in bacterial expression system assessed as residual binding level at 1 uM by Kinomescan method relative to control.
Series [3] concerns the target 5'-AMP-activated protein kinase catalytic subunit alpha-2 (Homo sapiens) (UniProt P54646). Kind of series: Binding affinity to wild-type human partial length AMPK alpha2 (M1 to E306 residues) expressed in bacterial expression system assessed as residual binding level at 1 uM by Kinomescan method relative to control.
Series [4] deals with Mitotic checkpoint serine/threonine-protein kinase BUB1 (Homo sapiens) (UniProt O43683). Kind of series: Binding affinity to wild-type human partial length BUB1 (Q724 to K1085 residues) expressed in mammalian expression system assessed as residual binding level at 1 uM by Kinomescan method relative to control. The gist of the method: (§1)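 KinomeScan, an active site-directed competition binding panel of 468 kinases. The test compound was at 1 μM. The readout is remaining kinase binding as a percentage of the DMSO control. Scores above 35% were treated as weak binding and not listed.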

The target in series [5] is Cyclin-dependent kinase 2 (Homo sapiens) (UniProt P24941). The experiment in a line: Binding affinity to wild-type human full length CDK2 (M1 to L298 residues) expressed in bacterial expression system assessed as residual binding level at 1 uM by Kinomescan method relative to control. The gist of the method: (§2)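 Active-site-directed KinomeScan competition binding panel covering 468 kinases, compound tested at 1 μM. Each readout is the kinase signal remaining with compound, expressed as a percentage of the DMSO control. […]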

Series [6] has as its target Casein kinase I isoform epsilon (Homo sapiens) (UniProt P49674). The experiment in a line: Binding affinity to wild-type human full length CSNK1E (M1 to K416 residues) expressed in bacterial expression system assessed as residual binding level at 1 uM by Kinomescan method relative to control. The essentials:
as §2

The test system of series [7] is Epidermal growth factor receptor (Homo sapiens), P00533 [UNDEFINED MUTATION]. Kind of series: Binding affinity to human partial length EGFR L747-E749del/A750P mutant expressed in bacterial expression system assessed as residual binding level at 1 uM by Kinomescan method relative to control. The essentials:
(§3)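 KinomeScan active site-directed competition binding panel (468 kinases), compound tested at 1 μM. Result expressed as remaining kinase signal versus DMSO control (percent of control).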

Series [8] concerns the target Ephrin type-A receptor 6 (Homo sapiens) (UniProt Q9UF33). The experiment in a line: Binding affinity to wild-type human partial length EPHA6 (Y700 to E1046 residues) expressed in bacterial expression system assessed as residual binding level at 1 uM by Kinomescan method relative to control.
The target in series [9] is Mitogen-activated protein kinase kinase kinase 4 (Homo sapiens) (UniProt Q9Y6R4). The experiment in a line: Binding affinity to wild-type human partial length MAP3K4 (G1319 to E1608 residues) expressed in bacterial expression system assessed as residual binding level at 1 uM by Kinomescan method relative to control.
In series [10] the target is MAP/microtubule affinity-regulating kinase 3 (Homo sapiens) (UniProt P27448). The experiment in a line: Binding affinity to wild-type human full length MARK3 (M1 to L729 residues) expressed in bacterial expression system assessed as residual binding level at 1 uM by Kinomescan method relative to control. The gist of the method:
as §1

Series [11] has as its target Serine/threonine-protein kinase Nek1 (Homo sapiens) (UniProt Q96PY6). Kind of series: Binding affinity to wild-type human partial length NEK1 (M1 to K278 residues) expressed in bacterial expression system assessed as residual binding level at 1 uM by Kinomescan method relative to control.
The target in series [12] is Serine/threonine-protein kinase Nek5 (Homo sapiens) (UniProt Q6P3R8). The experiment in a line: Binding affinity to wild-type human partial length NEK5 (M1 to M279 residues) expressed in bacterial expression system assessed as residual binding level at 1 uM by Kinomescan method relative to control.
For series [13], the target named is Serine/threonine-protein kinase NLK (Homo sapiens) (UniProt Q9UBE8). Kind of series: Binding affinity to wild-type human full length NLK (M13 to E527 residues) expressed in bacterial expression system assessed as residual binding level at 1 uM by Kinomescan method relative to control. The gist of the method:
as §1

The target of series [14] is Serine/threonine-protein kinase PAK 2 (Homo sapiens) (UniProt Q13177). The experiment in a line: Binding affinity to wild-type human partial length PAK2 (P151 to R525 residues) expressed in bacterial expression system assessed as residual binding level at 1 uM by Kinomescan method relative to control. The essentials:
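Active-site-directed competition binding panel of 468 kinases (KinomeScan), compound at 1 μM. The read-out is kinase remaining bound, given as a percentage of the DMSO control. […]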

The test system of series [15] is Phosphatidylinositol 4,5-bisphosphate 3-kinase catalytic subunit alpha isoform (Homo sapiens), P42336 [E545K]. Kind of series: Binding affinity to human partial length PIK3CA E545K mutant (R108 to N1068 residues) expressed in mammalian expression system assessed as residual binding level at 1 uM by Kinomescan method relative to control. The essentials:
as §3

Series [16] concerns the target cAMP-dependent protein kinase catalytic subunit PRKX (Homo sapiens) (UniProt P51817). The experiment in a line: Binding affinity to wild-type human partial length PRKX (M1 to F358 residues) expressed in bacterial expression system assessed as residual binding level at 1 uM by Kinomescan method relative to control.
The target in series [17] is Ribosomal protein S6 kinase alpha-2 (Homo sapiens) (UniProt Q15349). The experiment in a line: Binding affinity to wild-type human partial length C-terminal RSK3 kinase domain 2 (V403 to K700 residues) expressed in bacterial expression system assessed as residual binding level at 1 uM by Kinomescan method relative to control.
Series [18] addresses SRSF protein kinase 3 (Homo sapiens) (UniProt Q9UPE1). Kind of series: Binding affinity to wild-type human partial length SRPK3 (P41 to P567 residues) expressed in bacterial expression system assessed as residual binding level at 1 uM by Kinomescan method relative to control.
Series [19] concerns the target Non-receptor tyrosine-protein kinase TNK1 (Homo sapiens) (UniProt Q13470). Kind of series: Binding affinity to wild-type human full length TNK1 (M1 to P661 residues) expressed in bacterial expression system assessed as residual binding level at 1 uM by Kinomescan method relative to control. The gist of the method: as §1
In series [20] the target is High affinity nerve growth factor receptor (Homo sapiens) (UniProt P04629). Kind of series: Binding affinity to wild-type human partial length TRKA (G475 to G790 residues) expressed in mammalian expression system assessed as residual binding level at 1 uM by Kinomescan method relative to control.
In series [21] the target is Wee1-like protein kinase (Homo sapiens) (UniProt P30291). Kind of series: Binding affinity to wild-type human partial length WEE1 (M291 to K575 residues) expressed in bacterial expression system assessed as residual binding level at 1 uM by Kinomescan method relative to control.
The target of series [22] is Serine/threonine-protein kinase WNK3 (Homo sapiens) (UniProt Q9BYP7). Kind of series: Binding affinity to wild-type human partial length WNK3 (M1 to D434 residues) expressed in mammalian expression system assessed as residual binding level at 1 uM by Kinomescan method relative to control.
Serine/threonine-protein kinase WNK3 (Homo sapiens), sequence (Q9BYP7 whole entry, the tested form may be a part): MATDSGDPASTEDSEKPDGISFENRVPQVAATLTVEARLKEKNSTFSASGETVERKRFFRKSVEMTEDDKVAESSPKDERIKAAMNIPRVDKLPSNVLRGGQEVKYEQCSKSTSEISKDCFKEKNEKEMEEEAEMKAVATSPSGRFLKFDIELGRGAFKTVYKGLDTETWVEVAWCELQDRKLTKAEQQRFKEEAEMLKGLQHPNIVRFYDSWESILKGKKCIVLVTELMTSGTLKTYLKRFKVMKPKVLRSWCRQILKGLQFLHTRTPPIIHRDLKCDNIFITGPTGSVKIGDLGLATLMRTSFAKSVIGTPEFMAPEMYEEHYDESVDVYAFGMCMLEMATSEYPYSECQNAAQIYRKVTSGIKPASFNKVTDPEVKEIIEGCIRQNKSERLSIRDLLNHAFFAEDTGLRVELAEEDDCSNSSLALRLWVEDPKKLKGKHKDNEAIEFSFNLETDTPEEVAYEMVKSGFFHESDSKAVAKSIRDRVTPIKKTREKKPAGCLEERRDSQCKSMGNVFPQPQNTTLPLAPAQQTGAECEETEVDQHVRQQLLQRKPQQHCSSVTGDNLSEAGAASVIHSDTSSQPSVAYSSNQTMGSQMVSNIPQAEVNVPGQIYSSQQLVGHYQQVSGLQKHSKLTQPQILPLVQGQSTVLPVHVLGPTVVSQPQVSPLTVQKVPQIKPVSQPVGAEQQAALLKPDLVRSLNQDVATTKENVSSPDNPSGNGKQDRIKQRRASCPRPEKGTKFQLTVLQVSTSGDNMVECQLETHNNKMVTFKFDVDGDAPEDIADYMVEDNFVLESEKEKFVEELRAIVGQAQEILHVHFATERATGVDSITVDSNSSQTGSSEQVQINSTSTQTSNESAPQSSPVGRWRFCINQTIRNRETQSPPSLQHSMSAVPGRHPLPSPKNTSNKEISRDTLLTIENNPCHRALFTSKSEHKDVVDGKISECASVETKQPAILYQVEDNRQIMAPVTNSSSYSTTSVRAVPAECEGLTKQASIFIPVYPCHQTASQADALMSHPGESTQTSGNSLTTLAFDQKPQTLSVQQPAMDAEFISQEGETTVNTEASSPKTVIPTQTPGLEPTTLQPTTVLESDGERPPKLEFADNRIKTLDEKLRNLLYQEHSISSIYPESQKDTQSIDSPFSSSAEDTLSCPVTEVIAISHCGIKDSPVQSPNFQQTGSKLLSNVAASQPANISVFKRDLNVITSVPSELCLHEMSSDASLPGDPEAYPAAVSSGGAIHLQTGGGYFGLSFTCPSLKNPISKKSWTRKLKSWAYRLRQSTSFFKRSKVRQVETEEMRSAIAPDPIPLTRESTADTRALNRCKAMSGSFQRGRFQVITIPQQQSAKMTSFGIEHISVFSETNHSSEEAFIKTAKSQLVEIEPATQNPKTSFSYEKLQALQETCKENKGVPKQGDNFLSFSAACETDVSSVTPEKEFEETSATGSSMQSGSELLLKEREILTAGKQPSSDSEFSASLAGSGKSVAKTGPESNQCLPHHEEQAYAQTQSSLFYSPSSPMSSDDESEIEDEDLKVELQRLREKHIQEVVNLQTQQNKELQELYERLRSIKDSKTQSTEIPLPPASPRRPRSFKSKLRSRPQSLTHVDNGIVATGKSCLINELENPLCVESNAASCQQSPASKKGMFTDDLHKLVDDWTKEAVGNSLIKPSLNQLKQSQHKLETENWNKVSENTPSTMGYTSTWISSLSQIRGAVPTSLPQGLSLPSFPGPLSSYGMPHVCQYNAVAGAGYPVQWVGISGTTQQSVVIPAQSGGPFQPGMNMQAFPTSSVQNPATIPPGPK

cAMP-dependent protein kinase catalytic subunit PRKX (Homo sapiens), sequence (P51817 whole entry, the tested form may be a part): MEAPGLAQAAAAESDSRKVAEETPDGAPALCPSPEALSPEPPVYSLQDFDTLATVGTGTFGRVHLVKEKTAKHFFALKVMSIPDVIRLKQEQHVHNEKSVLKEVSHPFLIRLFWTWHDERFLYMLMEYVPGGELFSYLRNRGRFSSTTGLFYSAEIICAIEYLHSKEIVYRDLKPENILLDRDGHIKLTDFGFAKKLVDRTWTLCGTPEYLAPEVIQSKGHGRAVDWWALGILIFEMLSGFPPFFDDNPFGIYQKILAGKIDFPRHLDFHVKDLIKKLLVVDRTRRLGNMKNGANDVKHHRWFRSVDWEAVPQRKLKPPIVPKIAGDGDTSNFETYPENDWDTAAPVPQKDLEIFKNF
Serine/threonine-protein kinase Nek1 (Homo sapiens), sequence (Q96PY6 whole entry, the tested form may be a part): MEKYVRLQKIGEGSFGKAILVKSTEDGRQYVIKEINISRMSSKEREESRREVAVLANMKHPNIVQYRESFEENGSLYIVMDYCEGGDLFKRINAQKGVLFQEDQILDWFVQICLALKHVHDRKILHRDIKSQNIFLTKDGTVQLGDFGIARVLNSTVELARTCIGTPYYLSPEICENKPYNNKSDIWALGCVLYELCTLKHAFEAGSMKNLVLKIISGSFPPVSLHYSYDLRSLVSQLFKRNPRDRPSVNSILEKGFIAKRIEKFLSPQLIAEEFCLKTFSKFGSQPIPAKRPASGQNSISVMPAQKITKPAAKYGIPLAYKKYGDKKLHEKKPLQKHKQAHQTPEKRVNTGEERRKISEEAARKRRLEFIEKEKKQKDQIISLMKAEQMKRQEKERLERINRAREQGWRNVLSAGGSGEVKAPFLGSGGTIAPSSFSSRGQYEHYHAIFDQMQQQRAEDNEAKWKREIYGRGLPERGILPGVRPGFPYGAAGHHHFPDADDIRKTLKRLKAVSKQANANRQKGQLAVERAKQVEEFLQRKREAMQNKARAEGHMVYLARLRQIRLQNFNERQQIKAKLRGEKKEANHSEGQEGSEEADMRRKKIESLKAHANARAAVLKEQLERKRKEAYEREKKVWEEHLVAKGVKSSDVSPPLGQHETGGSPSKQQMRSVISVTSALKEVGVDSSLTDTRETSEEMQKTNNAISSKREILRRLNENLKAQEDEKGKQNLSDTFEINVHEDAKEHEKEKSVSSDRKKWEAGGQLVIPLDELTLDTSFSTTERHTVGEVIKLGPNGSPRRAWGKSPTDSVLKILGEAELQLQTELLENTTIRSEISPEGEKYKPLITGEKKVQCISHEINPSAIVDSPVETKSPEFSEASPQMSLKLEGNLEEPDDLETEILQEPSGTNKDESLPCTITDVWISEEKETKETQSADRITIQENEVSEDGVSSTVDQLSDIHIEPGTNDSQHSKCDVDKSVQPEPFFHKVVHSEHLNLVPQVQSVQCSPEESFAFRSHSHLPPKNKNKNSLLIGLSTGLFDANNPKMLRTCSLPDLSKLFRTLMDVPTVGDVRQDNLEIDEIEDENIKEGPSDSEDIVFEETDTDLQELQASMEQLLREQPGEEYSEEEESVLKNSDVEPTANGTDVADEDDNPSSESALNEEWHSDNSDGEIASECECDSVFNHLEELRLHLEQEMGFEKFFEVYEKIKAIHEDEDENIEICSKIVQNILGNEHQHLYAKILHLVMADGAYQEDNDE
5'-AMP-activated protein kinase catalytic subunit alpha-1 (Homo sapiens), sequence (Q13131 whole entry, looked up, the tested form may be a part): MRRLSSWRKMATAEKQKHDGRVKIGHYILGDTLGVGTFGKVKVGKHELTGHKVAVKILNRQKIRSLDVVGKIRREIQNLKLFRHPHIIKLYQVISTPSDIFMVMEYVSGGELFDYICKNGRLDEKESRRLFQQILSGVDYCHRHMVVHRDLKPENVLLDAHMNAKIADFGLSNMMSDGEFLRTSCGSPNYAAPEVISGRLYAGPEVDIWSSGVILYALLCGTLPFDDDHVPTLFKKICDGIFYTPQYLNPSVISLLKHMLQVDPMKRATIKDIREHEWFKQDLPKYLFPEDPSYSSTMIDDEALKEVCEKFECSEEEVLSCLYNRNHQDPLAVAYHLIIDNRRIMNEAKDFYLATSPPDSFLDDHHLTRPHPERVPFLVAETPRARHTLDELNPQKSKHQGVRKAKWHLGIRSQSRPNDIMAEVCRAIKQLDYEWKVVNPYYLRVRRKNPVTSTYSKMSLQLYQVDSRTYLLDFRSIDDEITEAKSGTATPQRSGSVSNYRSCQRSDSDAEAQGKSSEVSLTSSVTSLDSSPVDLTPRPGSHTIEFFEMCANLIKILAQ
Serine/threonine-protein kinase NLK (Homo sapiens), sequence (Q9UBE8 whole entry, the tested form may be a part): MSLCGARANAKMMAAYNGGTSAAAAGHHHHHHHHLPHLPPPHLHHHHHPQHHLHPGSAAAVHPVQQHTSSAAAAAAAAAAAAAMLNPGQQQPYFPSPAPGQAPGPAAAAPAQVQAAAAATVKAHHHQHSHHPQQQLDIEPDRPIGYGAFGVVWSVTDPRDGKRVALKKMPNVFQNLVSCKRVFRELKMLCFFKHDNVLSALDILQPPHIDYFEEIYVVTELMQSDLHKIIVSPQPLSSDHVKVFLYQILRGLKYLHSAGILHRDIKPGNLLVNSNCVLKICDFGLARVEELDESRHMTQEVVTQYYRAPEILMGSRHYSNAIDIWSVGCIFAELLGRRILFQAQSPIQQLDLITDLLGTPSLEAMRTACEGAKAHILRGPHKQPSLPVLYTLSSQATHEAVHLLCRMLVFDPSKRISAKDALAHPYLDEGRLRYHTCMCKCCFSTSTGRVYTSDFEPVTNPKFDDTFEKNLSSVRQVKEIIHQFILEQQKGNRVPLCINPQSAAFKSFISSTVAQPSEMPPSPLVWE
5'-AMP-activated protein kinase catalytic subunit alpha-2 (Homo sapiens), sequence (P54646 whole entry, looked up, the tested form may be a part): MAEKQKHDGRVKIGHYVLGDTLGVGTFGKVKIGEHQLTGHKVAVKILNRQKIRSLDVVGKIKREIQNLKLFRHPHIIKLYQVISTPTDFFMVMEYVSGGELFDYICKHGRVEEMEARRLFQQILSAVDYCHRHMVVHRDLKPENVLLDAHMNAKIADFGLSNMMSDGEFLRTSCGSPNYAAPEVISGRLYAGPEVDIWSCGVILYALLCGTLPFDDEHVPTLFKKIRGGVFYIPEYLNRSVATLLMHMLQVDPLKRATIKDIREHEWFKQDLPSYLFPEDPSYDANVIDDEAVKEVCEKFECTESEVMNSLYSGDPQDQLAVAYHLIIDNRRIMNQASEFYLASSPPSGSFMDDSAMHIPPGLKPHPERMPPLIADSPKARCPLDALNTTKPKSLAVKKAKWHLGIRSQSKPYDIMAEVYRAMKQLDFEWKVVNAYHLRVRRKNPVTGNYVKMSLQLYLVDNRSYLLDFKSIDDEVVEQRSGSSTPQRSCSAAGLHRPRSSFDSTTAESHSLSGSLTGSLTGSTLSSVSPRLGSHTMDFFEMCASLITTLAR

Molecule `C=CC(=O)Nc1ccccc1Nc1nc(Nc2ccc(N3CCN(C)CC3)cc2)ncc1C(=O)Nc1c(C)cccc1Cl` registered a half-life in series [1] of 1.29 h. Moreover, the Activity in series [2] is 100%; in series [3], 100%; in [4], 88%; in series [5] it was 100%; in [6] it was 100%; in [7] it was 66%. Further, the Activity in series [8] came out at 100%; in [9] it was 65%; in series [10], 90%; in [11], 100%; in series [12], 100%; in series [13], 76%. The Activity in [14] was found to be 97%; in series [15] it was 79%; in series [16], 100%; in series [17], 100%; in [18], 100%; in series [19], 29%. The Activity in series [20], in [21] and in series [22] was 100% in each case.

As usually defined, the half-life is the time needed for the level to fall by half in the phase considered. Read a low half-life as fast loss.
